Screens as filed in PubChem.
PLAP act: human PLAP activation. P05187. purified PLAP enzyme, luminescent substrate read-out; active compounds read high. activation fold at 20 µM. actives 1.2% (n = 96,000). AID 696; in the data active = activation fold above about 2
Target sequence (P05187 whole entry, looked up): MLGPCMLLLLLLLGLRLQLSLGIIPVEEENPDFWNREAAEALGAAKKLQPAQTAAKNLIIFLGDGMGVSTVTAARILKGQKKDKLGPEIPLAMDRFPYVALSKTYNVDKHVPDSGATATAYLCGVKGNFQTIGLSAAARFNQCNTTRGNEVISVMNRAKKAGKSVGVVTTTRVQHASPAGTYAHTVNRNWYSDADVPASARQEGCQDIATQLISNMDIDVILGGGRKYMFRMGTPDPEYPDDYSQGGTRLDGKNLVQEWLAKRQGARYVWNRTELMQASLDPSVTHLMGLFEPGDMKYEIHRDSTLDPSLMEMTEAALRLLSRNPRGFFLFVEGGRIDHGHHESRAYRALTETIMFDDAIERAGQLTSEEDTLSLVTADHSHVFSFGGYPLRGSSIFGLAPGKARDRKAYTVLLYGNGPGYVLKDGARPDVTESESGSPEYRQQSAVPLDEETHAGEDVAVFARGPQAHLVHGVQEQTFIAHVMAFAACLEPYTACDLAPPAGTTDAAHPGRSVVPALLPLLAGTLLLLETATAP
PostGolgi yeast: growth inhibition of a yeast mutant, post-Golgi transport screen; post-Golgi transport phenotypic cell assay; inhibition, % at 10 µM; actives 0.9% (n = 98,000); AID 739;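 note: yeast cells grown in 1536-well plates; yeast grown about 18 h at 30C before absorbance read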
E coli WT exp: E. coli BW25113 growth inhibition, expanded screen. OD600 absorbance. growth inhibition, % at 100 µM. actives 0.15% (n = 98,000). AID 710;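 active = growth inhibition above about 50% at one test dose, limit read from the data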;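 note: growth measured after 20 h incubation at 37 °C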
PostGolgi ctrl: yeast control strain growth, post-Golgi counter-screen; AID 738; efflux-deficient yeast background strain, growth absorbance A615, 16 h; actives 5% (n = 98,000); inhibition, % at 10 µM
tolC growth inh: blocks growth of E. coli BW25113 tolC mutant. actives 2.2% (n = 65,000). OD615. growth inhibition, % at 10 µM (by protocol);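 active = growth inhibition at or above a cutoff equal to the mean over every tested compound plus 3 SD, cut at about 60% in these data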;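 note: growth measured after 20 h incubation at 37 °C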
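Test system: E. coli BW25113 ΔtolC::kan bacteria | Medium: Kanamycin-containing LB broth (50 µg/mL) | Dosing: One dose of 10 µM final | Times: 20 h incubation with compound, 37 °C | Detection: Optical density read at 615 nm | Read-out basis: Percent growth inhibition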
HePTP inh: inhibitors of human HePTP phosphatase; P35236; recombinant HePTP phosphatase activity, OD absorbance; inhibition, % at 20 µM; actives 0.64% (n = 110,000); AID 521; in the data active = inhibition above about 50%
Large screens that a line does not name were inactive. The list is not random: actives were taken first. Their share in the collection is about 5.4%. Cut-off read from the data, not from the text of the source, unless noted: active = inhibition above about 30%; inactive = the rest.

Cc1cc(C)c2cc(CN(CCO)C(c3nnnn3Cc3ccc(F)cc3)C(C)C)c(=O)[nH]c2c1 (stereo unspecified)	tolC growth inh 70
CCC1(C)CC(CC(=O)O)(c2ccccc2OC)CCO1 (stereo unspecified)	none
Cc1cccc(C(=O)NN(C)c2nc(-c3ccccc3)nnc2C(F)(F)F)c1	none (no result: tolC growth inh, HePTP inh)
CCCCC(=O)NC(Nc1nc(C2CC2)cs1)(C(=O)OCC)C(F)(F)F (stereo unspecified)	PostGolgi ctrl 36
O=C(CC1SC(=O)N(Cc2cccc3ccccc23)C1=O)Nc1nccs1 (stereo unspecified)	PostGolgi ctrl 33 (no result: tolC growth inh, HePTP inh)
COc1cccc(-c2nc(CS(=O)CC(=O)NC3CCCC3)c(C)o2)c1 (stereo unspecified)	none
CC(=O)Nc1cccc(NC(=O)c2oc3ccccc3c2C)c1	tolC growth inh 67
CC(=O)NN1C(=O)/C(=C/c2cc3c(cc2[N+](=O)[O-])OCO3)SC1=S	HePTP inh 93 (no result: PLAP act, PostGolgi yeast, E coli WT exp, PostGolgi ctrl, tolC growth inh)
CCC(C)C(NC(=O)c1ccccc1NC(=O)c1ccc(OC)cc1)C(=O)NCc1ccco1 (stereo unspecified)	PLAP act 2.1
Cc1ccc(C(=O)NNC(=O)c2ccc(SCC3CCCO3)c([N+](=O)[O-])c2)cc1 (stereo unspecified)	none (no result: tolC growth inh, HePTP inh)
Cc1ccc(-c2nc3c(=O)n(C)c4ccccc4c3o2)cc1	PostGolgi ctrl 77
O=C(CCc1ccc(S(=O)(=O)N2CCCCC2)cc1)c1nnc(-c2ccccc2)o1	none
Cc1cc(=O)oc2c(CN3CCCCC3)c(O)c(Cl)cc12	PostGolgi yeast 38.1
Cc1ccc2nc(NC(=O)CCCc3nc4ccccc4s3)sc2c1	PostGolgi ctrl 45 (no result: tolC growth inh, HePTP inh)
Cn1cc(SCC(=O)Nc2nc3ccccc3s2)c2ccccc21	PostGolgi ctrl 64, tolC growth inh 62
COC(=O)C1=NN(C(=O)c2cccc(Br)c2)C(O)(c2ccccc2)C1 (stereo unspecified)	none (no result: PLAP act, PostGolgi yeast, E coli WT exp, PostGolgi ctrl, tolC growth inh)
CCC(C)Nc1c2c(nc3c(-c4ccccc4)c(C)nn13)CCC2 (stereo unspecified)	PostGolgi ctrl 38.9 (no result: tolC growth inh, HePTP inh)
COc1cc(CNc2ccccc2Oc2cc(=O)n(C)c(=O)n2C)cc(OC)c1OC	none (no result: tolC growth inh, HePTP inh)
O=c1cc(CN2CCN(c3ccccc3)CC2)c2c(ccc3ccccc32)o1	PostGolgi ctrl 32
CCCc1cc(C(=O)N2CCN(c3ccccc3C)CC2)cs1	PostGolgi ctrl 38, tolC growth inh 100
O=c1c2cc(Br)ccc2nc(-c2cccc(C(F)(F)F)c2)n1O	E coli WT exp 63 (no result: tolC growth inh, HePTP inh)
Cc1ccc(C(=O)CSc2nnc(CNc3ccc(C)cc3C)n2Cc2ccco2)cc1	PostGolgi ctrl 40
O=S(=O)(Nc1cc(Cl)ccc1N1CCCCC1)c1cccs1	tolC growth inh 62
Cn1c(-c2ccccc2)cnc1SCc1nc2ccccc2c(=O)[nH]1	PLAP act 2.5
Cc1ccc(NC(=O)CCC(=O)NNC(=O)c2cccs2)cc1C	PLAP act 2 (no result: tolC growth inh, HePTP inh)
CCC1S/C(=N/N=C(/C)c2ccc(Br)cc2)NC1=O (stereo unspecified)	none (no result: PLAP act, PostGolgi yeast, E coli WT exp, PostGolgi ctrl, tolC growth inh)
COc1cccc(C2C=C(c3ccc(Br)s3)Nc3ncnn32)c1OC (stereo unspecified)	none
COc1ccc(N2CCN(Cc3cc(=O)oc4ccc(C)cc34)CC2)cc1	none (no result: tolC growth inh, HePTP inh)
O=c1oc2cc([N+](=O)[O-])ccc2nc1/C=C(\O)c1cccc(Br)c1	none (no result: PLAP act, PostGolgi yeast, E coli WT exp, PostGolgi ctrl, tolC growth inh)
O=C(O)CCCC(=O)OCc1ccco1	HePTP inh 102 (no result: PLAP act, PostGolgi yeast, E coli WT exp, PostGolgi ctrl, tolC growth inh)
Brc1ccc(-c2nc3ccccc3s2)s1	none
O=C(CSc1ncn(-c2ccccc2)n1)Nc1nccs1	none (no result: tolC growth inh, HePTP inh)
CCOc1ccc(C(=O)/C=C/c2cn(CN3CCN(C)CC3)c3ccccc23)cc1	PostGolgi ctrl 32 (no result: tolC growth inh, HePTP inh)
CCCc1cc(C(=O)Nc2cccnc2Cl)no1	PostGolgi ctrl 30 (no result: tolC growth inh, HePTP inh)
O=C(Nc1ccccc1)Nc1ccccc1C(=O)NCc1ccccc1	none (no result: tolC growth inh, HePTP inh)
CCOC(=O)c1cc(C#N)c(N2CCCC2)nc1-c1ccccc1	none (no result: tolC growth inh, HePTP inh)
Cc1ccc(NC(=O)c2cccs2)cc1NC(=O)c1ccco1	PostGolgi ctrl 32
O=C1CCCC2=C1C1(CCCCC1)N=C(Nc1nc3ccccc3s1)N2	PostGolgi ctrl 33
Cc1ccc(C2/C(=C(/O)c3ccccc3)C(=O)C(=O)N2c2cccc(C)c2)cc1 (stereo unspecified)	none (no result: PLAP act, PostGolgi yeast, E coli WT exp, PostGolgi ctrl, tolC growth inh)
Cc1ccc(S(=O)(=O)NCc2ccccn2)cc1[N+](=O)[O-]	none (no result: PLAP act, PostGolgi yeast, E coli WT exp, PostGolgi ctrl, tolC growth inh)
Fc1ccc(-c2nnc(CN3CCC(c4nc5ccccc5s4)CC3)o2)cc1	PostGolgi ctrl 38
O=C(Nc1ccc2nc(-c3cccs3)[nH]c2c1)c1ccco1	tolC growth inh 90 (no result: PLAP act)
CCc1c(C)nc(N)n2c(SCC(=O)N3CCN(c4ccccc4OC)CC3)nnc12	none (no result: PostGolgi yeast, E coli WT exp, PostGolgi ctrl)
CC(=O)Nc1ccc(S(=O)(=O)NCC(C)NS(=O)(=O)c2ccc(NC(C)=O)cc2)cc1 (stereo unspecified)	PostGolgi ctrl 37.3
O=C(Nc1ccccc1C1CC1)c1ccccc1	none (no result: PLAP act, PostGolgi yeast, E coli WT exp, PostGolgi ctrl, tolC growth inh)
Brc1ccc(/C=N/N2CCN(c3ccccc3)CC2)s1	none (no result: PLAP act, PostGolgi yeast, E coli WT exp, PostGolgi ctrl, tolC growth inh)
COc1ccc(NC(=O)Nc2ccc(Br)cn2)cc1OC	none (no result: tolC growth inh, HePTP inh)
CCCC(c1nnnn1Cc1cccs1)N1CCN(C2CCCC2)CC1 (stereo unspecified)	none
O=C1NC(=O)N(c2cccc(F)c2)C(=O)/C1=C/c1ccc(I)o1	HePTP inh 53 (no result: PLAP act, PostGolgi yeast, E coli WT exp, PostGolgi ctrl, tolC growth inh)
Cc1nn2c(-n3ccnc3)c3c(nc2c1-c1ccccc1)CCC3	PostGolgi yeast 74.2, PostGolgi ctrl 81.3
COC(=O)Nc1ccc(S(=O)(=O)Nc2ccc(C)cc2)cc1	PostGolgi yeast 39.3, PostGolgi ctrl 37.0 (no result: tolC growth inh, HePTP inh)
N#Cc1ccc(CSc2nnc(Cc3cccs3)n2Cc2ccco2)cc1	none
Cc1sc(NC(=O)c2cc3ccccc3oc2=O)c(C(=O)OC(C)C)c1-c1ccccc1	none (no result: tolC growth inh, HePTP inh)
CCc1ccc(S(=O)(=O)Nc2ccc(NC(C)=O)cc2)cc1	HePTP inh 102.7 (no result: PLAP act, PostGolgi yeast, E coli WT exp, PostGolgi ctrl, tolC growth inh)
O=C(CSc1ncn(-c2ccccc2)n1)Nc1nc2ccccc2s1	none
Cc1onc(-c2ccccc2Cl)c1C(=O)Nc1nnc(-c2ccc(F)cc2)s1	PostGolgi ctrl 35
Cc1cc(C(=O)OCc2nc3ccccc3s2)c(C)o1	tolC growth inh 100
CCOc1cc(S(=O)(=O)NCc2ccccn2)c(C)cc1C	PLAP act 2.2
Cc1ccc(Nc2ccc([N+](=O)[O-])nc2[N+](=O)[O-])cc1	none (no result: tolC growth inh, HePTP inh)
N/C(=N\c1nc2c(c(=O)[nH]1)CCCC2)Nc1ccccc1Sc1ccccc1	PLAP act 2 (no result: tolC growth inh, HePTP inh)
O=C(Nc1ccc2nn(-c3ccc(F)cc3)nc2c1)c1ccc(Br)o1	HePTP inh 81 (no result: PLAP act, PostGolgi yeast, E coli WT exp, PostGolgi ctrl, tolC growth inh)
O=C(Nc1ccccc1)c1ccc(S(=O)(=O)N2CCCc3ccccc32)cc1	none (no result: PLAP act, PostGolgi yeast, E coli WT exp, PostGolgi ctrl, tolC growth inh)
Cc1onc(-c2ccccc2Cl)c1C(=O)Nc1nc2c(s1)CCCC2	PostGolgi ctrl 43 (no result: tolC growth inh, HePTP inh)
O=C(CSc1ncccn1)n1c2c(c3ccccc31)CCCC2	PostGolgi ctrl 51 (no result: tolC growth inh, HePTP inh)
CN1CCN(/N=C/C(Br)=C\c2ccccc2)CC1	none (no result: PLAP act, PostGolgi yeast, E coli WT exp, PostGolgi ctrl, tolC growth inh)
COC(=O)Nc1ccc(S(=O)(=O)Nc2ccc(O)cc2)cc1	none (no result: PLAP act, tolC growth inh, HePTP inh)
